This is an account of results in ChEMBL document CHEMBL4433218, “Behind the Mirror: Chirality Tunes the Reactivity and Cytotoxicity of Chloropiperidines as Potential Anticancer Agents” (ACS Med Chem Lett, 2019).

The test system of data set [1] is DNA. The data set is described as follows: Induction of Escherichia coli pBR322 DNA cleavage in BPE buffer at 5 to 50 uM incubated for 2 hrs by electrophoresis method. It is filed as nucleic-acid assay. In short, it runs like this:
(§1)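 Supercoiled pBR322 plasmid (120 ng) incubated with compound at 5 and 50 μM in BPE buffer, 37 °C. Dilutions freshly made in water from 10 mM DMSO stock and added to DNA immediately. Supercoiled, open circular and linear forms resolved on 1% agarose in TAE and stained with GelRed.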

The test system of data set [2] is DNA. The data set is described as follows: Induction of Escherichia coli pBR322 DNA cleavage in BPE buffer at 5 to 50 uM incubated for 18 hrs by electrophoresis method. It is filed as nucleic-acid assay. In short, it runs like this: as §1
A short description of data set [3]: Induction of dsDNA (unknown origin) alkylation in BPE buffer at 50 uM incubated for 18 hrs by ESI-MS analysis. The procedure, abridged:
(§2)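 Duplex oligodeoxynucleotide at 2 μM final, incubated with compound at 50 μM final in BPE buffer, 37 °C. Compound diluted in water from 10 mM DMSO stock just before use. Analysed by direct-infusion ESI-MS on an Orbitrap in 150 mM ammonium acetate. Adducts and abasic species assigned by mass, 6− charge state.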

The test system of the next data set is HCT-15. The data set is described as follows: Cytotoxicity against human HCT15 cells assessed as reduction in cell viability incubated for 72 hrs by MTT assay. It is filed as functional, cell-based. The settings on record: HCT-15, 72 h. In short, it runs like this: (§3)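 Cell lines kept in log phase at 37 °C, 5% CO2 in RPMI-1640 with 10% fetal calf serum, penicillin 50 units/mL, streptomycin 50 μg/mL, 2 mM L-glutamine. Compounds dissolved in DMSO and added to medium at 0.5% final solvent. Treatment 72 h. Viability read by MTT. IC50 calculated.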

The nature of data set [4]: Stability in pH 7.4 PBS buffer incubated for 1 hr by UPLC-MS analysis. It is filed as physicochemical. The settings on record: pH 7.4, 1 h.
For another data set, the system named is 2008. The data set is described as follows: Cytotoxicity against human 2008 cells assessed as reduction in cell viability incubated for 72 hrs by MTT assay. It is filed as functional, cell-based. The settings on record: Homo sapiens, 2008, 72 h. In short, it runs like this: as §3
Data set [5] is described as follows: Induction of dsDNA (unknown origin) alkylation in BPE buffer at 50 uM incubated for 2 hrs by ESI-MS analysis. In short, it runs like this: as §2
The next data set relates to BXPC-3. The data set is described as follows: Cytotoxicity against human BxPC3 cells assessed as reduction in cell viability incubated for 72 hrs by MTT assay. It is filed as functional, cell-based. Particulars: BXPC-3, 72 h. The procedure, abridged:
as §3

Data set [6] deals with DNA topoisomerase 2-alpha (Homo sapiens) (UniProt P11388). The data set is described as follows: Inhibition of human DNA topoisomerase-2alpha mediated decatenation using kinetoplast DNA as substrate at 5 to 50 uM incubated for 2 to 18 hrs. The procedure, abridged: (§4)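 Human topoisomerase IIα decatenation of kinetoplast DNA, run with a commercial kit. Substrate DNA incubated with compound at 37 °C for 2 and 18 h.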
Sequence of DNA topoisomerase 2-alpha (Homo sapiens) (P11388 whole entry): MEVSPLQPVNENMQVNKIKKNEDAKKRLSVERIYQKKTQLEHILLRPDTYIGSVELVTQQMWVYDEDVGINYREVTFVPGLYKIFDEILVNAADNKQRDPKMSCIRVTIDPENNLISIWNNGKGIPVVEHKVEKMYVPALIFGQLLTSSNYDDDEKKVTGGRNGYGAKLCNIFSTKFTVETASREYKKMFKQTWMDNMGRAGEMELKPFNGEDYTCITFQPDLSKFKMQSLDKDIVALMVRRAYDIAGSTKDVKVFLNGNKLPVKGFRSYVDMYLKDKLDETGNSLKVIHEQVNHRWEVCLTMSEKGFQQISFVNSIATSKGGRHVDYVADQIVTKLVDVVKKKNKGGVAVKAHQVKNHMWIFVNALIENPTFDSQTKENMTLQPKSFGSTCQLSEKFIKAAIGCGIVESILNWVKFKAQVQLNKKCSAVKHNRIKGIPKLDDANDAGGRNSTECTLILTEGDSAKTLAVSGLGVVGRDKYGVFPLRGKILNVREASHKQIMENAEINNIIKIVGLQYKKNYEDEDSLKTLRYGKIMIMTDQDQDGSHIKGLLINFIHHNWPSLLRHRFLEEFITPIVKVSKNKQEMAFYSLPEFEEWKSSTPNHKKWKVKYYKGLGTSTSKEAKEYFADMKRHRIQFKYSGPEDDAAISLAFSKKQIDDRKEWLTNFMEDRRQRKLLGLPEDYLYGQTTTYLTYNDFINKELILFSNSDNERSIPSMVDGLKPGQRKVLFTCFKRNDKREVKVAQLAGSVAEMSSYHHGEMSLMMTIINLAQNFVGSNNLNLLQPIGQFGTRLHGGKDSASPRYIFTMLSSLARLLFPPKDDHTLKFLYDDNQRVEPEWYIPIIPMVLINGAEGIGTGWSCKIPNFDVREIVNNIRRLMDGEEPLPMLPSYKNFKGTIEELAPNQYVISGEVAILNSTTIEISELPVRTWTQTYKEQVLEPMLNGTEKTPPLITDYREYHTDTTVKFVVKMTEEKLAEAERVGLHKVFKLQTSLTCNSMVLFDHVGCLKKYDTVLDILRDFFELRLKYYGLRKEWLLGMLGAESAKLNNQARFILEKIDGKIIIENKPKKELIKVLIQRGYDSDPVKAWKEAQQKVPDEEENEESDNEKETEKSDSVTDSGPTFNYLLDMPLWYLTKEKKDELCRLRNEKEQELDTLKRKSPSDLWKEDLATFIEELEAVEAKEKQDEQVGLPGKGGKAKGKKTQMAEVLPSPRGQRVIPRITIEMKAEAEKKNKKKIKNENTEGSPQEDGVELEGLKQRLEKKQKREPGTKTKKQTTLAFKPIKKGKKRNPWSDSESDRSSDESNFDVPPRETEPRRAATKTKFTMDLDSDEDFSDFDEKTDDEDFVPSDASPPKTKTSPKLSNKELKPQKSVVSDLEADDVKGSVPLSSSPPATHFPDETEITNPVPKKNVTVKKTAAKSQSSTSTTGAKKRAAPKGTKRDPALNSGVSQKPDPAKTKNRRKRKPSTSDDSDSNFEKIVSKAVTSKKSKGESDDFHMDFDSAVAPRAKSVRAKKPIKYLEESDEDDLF

A short description of data set [7]: Permeability across PVDF membrane in PBS buffer of pH 7.4 at 500 uM incubated for 1 hr by UPLC-MS based PAMPA assay. It is filed as ADME. Particulars: pH 7.4, 1 h. In short, it runs like this:
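Donor: 500 μM compound in PBS pH 7.4, made from 10 mM DMSO stock. Acceptor: PBS with 5% DMSO. Filter coated with 1% L-α-phosphatidylcholine in n-dodecane. 1 h at room temperature. Initial, donor and acceptor samples quantified by UPLC-MS (C18, 0.1% formic acid water/acetonitrile gradient) against 20 μM caffeine internal standard. Membrane fraction taken by difference. Unreacted and reacted species summed.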

Data set [8] deals with DNA topoisomerase 2-alpha (Homo sapiens) (UniProt P11388). Kind of data set: Inhibition of human DNA topoisomerase-2alpha mediated decatenation using kinetoplast DNA as substrate at 50 uM incubated for 18 hrs. In short, it runs like this:
as §4

The source made the active and inactive calls. The rule behind the calls is not given here.

In the case of `CCCCN1CCCC(Cl)C1` (racemic), the result (in the data set with DNA [1]; in data set [5]) was inactive. Moreover, the outcome (in the data set on DNA [2]; in data set [3]) was Active. For the same molecule, the 50% inhibitory concentration (IC50) in the data set on HCT-15 amounted to 474 nM; in the data set on 2008, 329 nM; in the data set with BXPC-3, 57 nM. In addition, the Stability entry in data set [4] is listed as “Stable”.
With `CCCCN1CCC[C@@H](Cl)C1`, in data set [6], the inhibition result was “inactive”. In the data set on DNA [1], the outcome was inactive. For the same molecule, the outcome in the data set on DNA [2] was Active. The IC50 with HCT-15 was found to be 5640 nM; in the data set with 2008, 4600 nM; in the data set on BXPC-3, 274 nM. In addition, the Stability result in data set [4] is listed as “Stable”. In addition, the permeability entry in data set [7] is given as “Permeable”.
Consider `CCCCN1CCC[C@H](Cl)C1`, for which the inhibition result in data set [6] was “inactive”. The result with DNA [1] was inactive. Further, the outcome in the data set on DNA [2] was Active. Further, the values for the IC50 in the data set on HCT-15, in the data set with 2008 and in the data set on BXPC-3 were 181 nM, 102 nM and 7 nM, respectively. In addition, the Stability result in data set [4] is “Stable”. The permeability result in data set [7] was “Permeable”.
`CCCCN1CC(Cl)CC(C)(C)C1` (racemic): in data set [8], the inhibition result is “Active”. The result in the data set with DNA [1] was inactive. Further, the outcome (in the data set with DNA [2]; in data set [3]; in [5]) was Active. In addition, the concentration for half-maximal inhibition (IC50) in the data set with HCT-15 amounted to 254 nM; in the data set on 2008, 174 nM; with BXPC-3, 24 nM. Besides, the Stability result in [4] is recorded as “Stable”. In data set [7], the permeability entry was “Impermeable”.
Regarding `O=C(O)CCCc1ccc(N(CCCl)CCCl)cc1` [CHLORAMBUCIL], the outcome with DNA [1] was inactive. The outcome in the data set on DNA [2] was Active. Besides, the IC50 was 49700 nM with HCT-15, 12500 nM with 2008 and 75300 nM in the data set with BXPC-3.
Take `CC1(C)CC(Cl)CN(Cc2ccccc2)C1` (racemic): the inhibition entry in data set [8] is “Active”. The outcome with DNA [1] was inactive. The result with DNA [2] was Active. The IC50 with HCT-15 came out at 300 nM; in the data set on 2008, 107 nM; in the data set with BXPC-3, 6 nM. In [4], the Stability entry is “Stable”. Further, in data set [7], the permeability entry is “Impermeable”.
